Data published in ChEMBL document CHEMBL5058577, “EUbOPEN Chemogenomics Library 2 (Multiplex)” (2022).

Test system: Fibroblast
Test: Multiplex assay against human fibroblast
Type: toxicity, cell-based
In short: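 Four dyes were applied at seeding to live cells: Hoechst33342, BioTracker Green Microtubule Cytoskeleton Dye, MitoTracker Red and Annexin V Alexa Fluor 680. Imaging after compound addition used a CQ1 microscope at 37°C and 5% CO2. CellPathfinder machine-learning gating then sorted cells into Hoechst high-intensity objects or normal cells, normal cells into healthy, pyknosed or fragmented nuclei, and pyknosed cells into mitotic or apoptotic, with tubulin, mitochondrial-mass and membrane-permeability phenotypes given as per cents of healthy-nucleus cells.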

[1] = 12 h, 1 µM, compound concentration 1 uM, replicate 1
[2] = 12 h, 1 µM, compound concentration 1 uM, replicate 2
[3] = 12 h, 10 µM, compound concentration 10 uM, replicate 1
[4] = 12 h, 10 µM, compound concentration 10 uM, replicate 2
[5] = 24 h, 1 µM, compound concentration 1 uM, replicate 1
[6] = 24 h, 1 µM, compound concentration 1 uM, replicate 2
[7] = 24 h, 10 µM, compound concentration 10 uM, replicate 1
[8] = 24 h, 10 µM, compound concentration 10 uM, replicate 2
[9] = 48 h, 1 µM, compound concentration 1 uM, replicate 1
[10] = 48 h, 1 µM, compound concentration 1 uM, replicate 2
[11] = 48 h, 10 µM, compound concentration 10 uM, replicate 1
[12] = 48 h, 10 µM, compound concentration 10 uM, replicate 2

## CC(C)c1noc(N2CCC(COc3ccc(-c4ccc(S(C)(=O)=O)cc4)nc3)CC2)n1 [GSK-1292263]
[1]
  Population Apoptotic (%): 38%
  Population Fragmented Nuclei (%): 14%
  Population Healthy Nuclei (%): 74%
  Population Hoechst High Intensity Objects (%): 2%
  Population Membrane Permeable-Phenotype (%): 0%
  Population Mitochondria Different-Phenotype (%): 1%
  Population Mitotic Cells (%): 61%
  Population Normal (%): 97%
  Population Pyknosed Nuclei (%): 11%
  Population Tubulin-Different-Phenotype (%): 21%
  Total Cell Count: 189
[2]
  Population Apoptotic (%): 29%
  Population Fragmented Nuclei (%): 18%
  Population Healthy Nuclei (%): 50%
  Population Hoechst High Intensity Objects (%): 6%
  Population Membrane Permeable-Phenotype (%): 4%
  Population Mitochondria Different-Phenotype (%): 5%
  Population Mitotic Cells (%): 70%
  Population Normal (%): 93%
  Population Pyknosed Nuclei (%): 31%
  Population Tubulin-Different-Phenotype (%): 41%
  Total Cell Count: 149
[3]
  Population Apoptotic (%): 39%
  Population Fragmented Nuclei (%): 8%
  Population Healthy Nuclei (%): 65%
  Population Hoechst High Intensity Objects (%): 3%
  Population Membrane Permeable-Phenotype (%): 1%
  Population Mitochondria Different-Phenotype (%): 5%
  Population Mitotic Cells (%): 60%
  Population Normal (%): 96%
  Population Pyknosed Nuclei (%): 26%
  Population Tubulin-Different-Phenotype (%): 39%
  Total Cell Count: 162
[4]
  Population Apoptotic (%): 35%
  Population Fragmented Nuclei (%): 26%
  Population Healthy Nuclei (%): 45%
  Population Hoechst High Intensity Objects (%): 2%
  Population Membrane Permeable-Phenotype (%): 6%
  Population Mitochondria Different-Phenotype (%): 10%
  Population Mitotic Cells (%): 64%
  Population Normal (%): 97%
  Population Pyknosed Nuclei (%): 27%
  Population Tubulin-Different-Phenotype (%): 61%
  Total Cell Count: 145
[5]
  Population Apoptotic (%): 50%
  Population Fragmented Nuclei (%): 9%
  Population Healthy Nuclei (%): 78%
  Population Hoechst High Intensity Objects (%): 3%
  Population Membrane Permeable-Phenotype (%): 1%
  Population Mitochondria Different-Phenotype (%): 0%
  Population Mitotic Cells (%): 50%
  Population Normal (%): 96%
  Population Pyknosed Nuclei (%): 11%
  Population Tubulin-Different-Phenotype (%): 17%
  Total Cell Count: 182
[6]
  Population Apoptotic (%): 44%
  Population Fragmented Nuclei (%): 20%
  Population Healthy Nuclei (%): 53%
  Population Hoechst High Intensity Objects (%): 7%
  Population Membrane Permeable-Phenotype (%): 4%
  Population Mitochondria Different-Phenotype (%): 2%
  Population Mitotic Cells (%): 55%
  Population Normal (%): 92%
  Population Pyknosed Nuclei (%): 25%
  Population Tubulin-Different-Phenotype (%): 41%
  Total Cell Count: 142
[7]
  Population Apoptotic (%): 52%
  Population Fragmented Nuclei (%): 12%
  Population Healthy Nuclei (%): 67%
  Population Hoechst High Intensity Objects (%): 2%
  Population Membrane Permeable-Phenotype (%): 1%
  Population Mitochondria Different-Phenotype (%): 5%
  Population Mitotic Cells (%): 47%
  Population Normal (%): 97%
  Population Pyknosed Nuclei (%): 20%
  Population Tubulin-Different-Phenotype (%): 50%
  Total Cell Count: 168
[8]
  Population Apoptotic (%): 46%
  Population Fragmented Nuclei (%): 21%
  Population Healthy Nuclei (%): 55%
  Population Hoechst High Intensity Objects (%): 3%
  Population Membrane Permeable-Phenotype (%): 10%
  Population Mitochondria Different-Phenotype (%): 10%
  Population Mitotic Cells (%): 53%
  Population Normal (%): 96%
  Population Pyknosed Nuclei (%): 23%
  Population Tubulin-Different-Phenotype (%): 56%
  Total Cell Count: 123
[9]
  Population Apoptotic (%): 66%
  Population Fragmented Nuclei (%): 19%
  Population Healthy Nuclei (%): 74%
  Population Hoechst High Intensity Objects (%): 3%
  Population Membrane Permeable-Phenotype (%): 0%
  Population Mitochondria Different-Phenotype (%): 1%
  Population Mitotic Cells (%): 33%
  Population Normal (%): 96%
  Population Pyknosed Nuclei (%): 6%
  Population Tubulin-Different-Phenotype (%): 22%
  Total Cell Count: 193
[10]
  Population Apoptotic (%): 54%
  Population Fragmented Nuclei (%): 27%
  Population Healthy Nuclei (%): 47%
  Population Hoechst High Intensity Objects (%): 8%
  Population Membrane Permeable-Phenotype (%): 13%
  Population Mitochondria Different-Phenotype (%): 4%
  Population Mitotic Cells (%): 45%
  Population Normal (%): 91%
  Population Pyknosed Nuclei (%): 24%
  Population Tubulin-Different-Phenotype (%): 55%
  Total Cell Count: 156
[11]
  Population Apoptotic (%): 63%
  Population Fragmented Nuclei (%): 13%
  Population Healthy Nuclei (%): 65%
  Population Hoechst High Intensity Objects (%): 2%
  Population Membrane Permeable-Phenotype (%): 0%
  Population Mitochondria Different-Phenotype (%): 8%
  Population Mitotic Cells (%): 36%
  Population Normal (%): 97%
  Population Pyknosed Nuclei (%): 20%
  Population Tubulin-Different-Phenotype (%): 48%
  Total Cell Count: 164
[12]
  Population Apoptotic (%): 50%
  Population Fragmented Nuclei (%): 31%
  Population Healthy Nuclei (%): 51%
  Population Hoechst High Intensity Objects (%): 0%
  Population Membrane Permeable-Phenotype (%): 9%
  Population Mitochondria Different-Phenotype (%): 14%
  Population Mitotic Cells (%): 50%
  Population Normal (%): 100%
  Population Pyknosed Nuclei (%): 17%
  Population Tubulin-Different-Phenotype (%): 76%
  Total Cell Count: 125
